Source: PubChem BioAssay
Hsp70 act: Hsp70 transcriptional activators, primary screen, cell-based, HeLa, Hsp70 promoter luciferase, luminescence, 10 µM | HeLa Hsp70 promoter luciferase reporter; scaled: vehicle 0, proteasome-inhibitor control 100% | activation, % at 10 µM | 200,000 tested, 0.04% active;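 active means activation above the mean across all tested compounds plus 3 SD, cutoff set per campaign, cut at about 5.5% in these data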;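 further: 100% = MG132 at 30 µM as the positive control and 0% = DMSO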
L major viab: Leishmania major promastigote growth inhibition, primary screen; Leishmania major promastigotes, resazurin fluorescence viability; 200,000 tested, 9% active; inhibition, % at 10 µM; AID 1063, 2008; in the data active means inhibition above about 50%;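 further: promastigotes grown with compound for 44 hours at 28 °C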
T cruzi inh: inhibitors of intracellular T. cruzi growth, primary screen, luminescence, NIH3T3 host cells; AID 1885, 2009; T. cruzi beta-gal in NIH3T3, 90 h; 300,000 tested, 1.4% active; inhibition, % (no concentration beside the values);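 active means mean inhibition across valid replicates above about 55%, limit read from the data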;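 further: signal also drops with host cell toxicity which is not excluded here; 0% = plate median of DMSO wells and 100% = zero luminescence signal; higher percent means less beta-gal luminescence so fewer parasites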
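Material: NIH/3T3 host cells with β-galactosidase reporter T. cruzi; Input: 5,000 host fibroblasts per well; Medium: DMEM, 2% fetal bovine serum; Compound: 50 nL DMSO compound solution per well; Schedule: 3 h host attachment, then at least 90 h co-culture; Detection: luminescent β-galactosidase signal after 60 min lysis.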
HSF1 inh: HSF1 inhibitors in luciferase reporter cells, primary screen, cell-based, NIH3T3, luminescence | NIH3T3-HGL HSE-luciferase, MG132-induced, luminescence 8 h; active compounds read low | activity change, negative = inhibition, % at 7.5 µM (by protocol) | 300,000 tested, 0.77% active;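 active means more than half of replicate wells show activity change below -50%, luminescence cut by over half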;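 further: luciferase reports HSF-1 transcriptional activity via heat shock element; 0% = median of DMSO wells and -100% = zero luminescence signal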
HSF-1 act: HSF-1 activators, primary screen, NIH3T3-HGL cells, MG132 stress, luminescence, single point | NIH3T3-HGL HSF-1 luciferase reporter, 8 h; 100% = twice DMSO control signal | 300,000 tested, 1.7% active | activation, % at 9 µM;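 active means mean replicate activation of at least 50% with a set share of replicates each reaching 50%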;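 further: 0% = median of the neutral control wells and 100% = twice that signal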
Active calls of the source: *; ? = inconclusive; nt = no result given. This is one part of a sample in which hits are shown more often than they occur.

SMILES | Hsp70 act | L major viab | T cruzi inh | HSF1 inh | HSF-1 act
Cc1ccc(C(=O)CC(=O)COc2ccc(Cl)cc2)cc1 | 0 | 66* | 4 | 1 | 2
COc1ccc(Cl)cc1C(=O)NNC(=O)COC(=O)CC(NC(C)=O)c1ccccc1 (stereo not given) | nt | nt | -8 | 2 | 8
COc1cccc(-c2csc(N3CCN(C(=S)Nc4ccc(Cl)cc4)CC3)n2)c1 | 0 | 79* | 12 | 0 | 2
O=C(N/N=C1\CC(c2ccccc2)Oc2ccccc21)c1ccc(O)cc1 (stereo not given) | nt | nt | -11 | 35 | 71*
COc1ccc(C/C(=N\O)c2ccc(OC)cc2)cc1 | 0 | 7 | 12 | 35 | 53*
COc1ccc(-c2cc(C(F)(F)F)n3ncc(C(=O)N4CCc5ccccc5C4)c3n2)cc1 | 0 | 29 | 63* | 15 | 35
O=C(/C=C/c1cccs1)c1cc(Br)ccc1OC(=O)N1CCOCC1 | 0 | 72* | 0 | 32 | 25
Cc1ccc(NC(=O)C2CC2C)cc1S(=O)(=O)N1CCOCC1 (stereo not given) | nt | nt | 60* | -6 | -13
NC(=O)c1c(NC(=O)Cc2ccccc2)sc2c1CCN(Cc1ccccc1)C2 | nt | nt | -4 | 35 | 62*
CC1CCC2(CC1)NC(=S)N(C(C)(C)C)N2 (stereo not given) | nt | nt | -21 | -4 | 3
Cc1ccccc1-n1c(=O)c2ccccc2n2cnnc12 | 0 | -1 | -9 | -7 | -2
CCOc1cccc2cc(C(=O)N3CCc4ccccc43)c(=O)oc12 | 0 | -7 | 14 | -1 | 0
COc1ccc(CCNC(=O)c2ccc(CNS(=O)(=O)c3ccc(C(C)(C)C)cc3)cc2)cc1OC | 0 | 12 | 4 | 15 | 11
CCCN(CC(=O)Nc1cc(Cl)cc(Cl)c1)CC(=O)Nc1ccc(F)c(F)c1F | 0 | 63* | 49 | 7 | 3
O=C(N/N=C/c1ccc([N+](=O)[O-])o1)C1CC1 | 0 | 100* | 73* | 6 | 7
O=C(N/N=C\c1ccc(Cl)s1)c1ccc(Cn2cccn2)o1 | 0 | 5 | -15 | 2 | -7
O=C(CSc1nc2ccccc2c(=O)n1-c1ccc(F)cc1F)c1c[nH]c2ccccc12 | 0 | 32 | 8 | 0 | -4
O=[N+]([O-])c1ccccc1/C=C/CN1CCCCC1 | 0 | 75* | -6 | -7 | -13
O=C(O)c1cccc(S(=O)(=O)N2CCN(Cc3ccc4c(c3)OCO4)CC2)c1 | nt | nt | -6 | -9 | -2
CC(C)(C)NS(=O)(=O)c1ccc(CCC(=O)N2CCCC2)cc1 | 0 | 5 | -18 | -6 | 2
CC(C)c1ccc(N(CC(=O)Nc2ccc(S(=O)(=O)N3CCOCC3)cc2)S(C)(=O)=O)cc1 | 0 | 90* | 6 | 0 | -2
CCN(CC(O)COc1ccc(OCC(O)CN(CC)C2CCCCC2)cc1)C1CCCCC1 (stereo not given) | 0 | 100* | 28 | 2 | -7
CCCn1cc(S(=O)(=O)c2ccc(OC)cc2)c(=O)c2cc(OC)ccc21 | nt | nt | 6 | 8 | 6
O=S(=O)(c1ccccc1)c1nc(-c2ccco2)oc1Nc1ccccc1 | 0 | 76* | 23 | 0 | 9
CCCc1cc(=O)[nH]c(SCC(=O)c2ccc3c(c2)OCCO3)n1 | 0 | 61* | 13 | 1 | -8
SMILES | Hsp70 act | L major viab | T cruzi inh | HSF1 inh | HSF-1 act
COc1cccc(-c2ccc3nnc(SCC(=O)Nc4ccc(NC(C)=O)cc4)n3n2)c1 | nt | nt | 3 | -1 | 2
COCc1cc(C)nc(SCC(=O)Nc2cc(C(F)(F)F)ccc2N2CCOCC2)c1C#N | nt | nt | 67* | 16 | 2
Cn1c(C(=O)OC(C(=O)NC2CCCCC2)c2ccncc2)cc2sccc21 (stereo not given) | 0 | 5 | 58* | -1 | 14
Cc1ccc2c(CN3CCN(Cc4ccc5c(c4)OCO5)CC3)cc(=O)oc2c1C | 0 | 73* | 33 | -5 | 18
CC(NC(=O)c1ccccc1NC(=O)CN1CCc2ccccc2C1)c1ccccc1 (stereo not given) | nt | nt | 31 | -3 | 1
Cc1cccc(C)c1NC(=O)c1ccc([N+](=O)[O-])s1 | 0 | 99* | 49 | 16 | ?
